Tested on: Amaranthus retroflexus
Assay: Herbicidal activity against Amaranthus retroflexus assessed as inhibition of fresh weed plant weight at 1500 g/ha using post-emergence treatment protocol
Format: functional
Procedure, shortened: (§1)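 Test compounds made up as emulsions by dissolving in 100 µL N,N-dimethylformamide, then adding a little Tween 20 and water. For post-emergence, weed seedlings at one leaf and one stem were sprayed at the same rates as the pre-emergence test. Fresh weight was recorded 15 days after treatment and expressed as percent inhibition versus controls. All treatments were run in triplicate.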

| Structure (SMILES) | inhibition at 1500 g/ha [%] |
| --- | --- |
| C=CCN1C(=O)COc2cc(F)c(-n3nnc4nn(CC=C)cc4c3=O)cc21 | 100 |

Tested on: Amaranthus retroflexus
Assay: Herbicidal activity against Amaranthus retroflexus assessed as inhibition of fresh weed plant weight at 187.5 g/ha using pre-emergence treatment protocol
Format: functional

| Structure (SMILES) | inhibition at 187.5 g/ha [%] |
| --- | --- |
| C=CCN1C(=O)COc2cc(F)c(-n3nnc4nn(CC=C)cc4c3=O)cc21 | 100 |

Tested on: Amaranthus retroflexus
Assay: Herbicidal activity against Amaranthus retroflexus assessed as inhibition of fresh weed plant weight at 93.75 g/ha using post-emergence treatment protocol
Format: functional
Procedure, shortened: as §1

| Structure (SMILES) | inhibition at 93.75 g/ha [%] |
| --- | --- |
| C=CCN1C(=O)COc2cc(F)c(-n3nnc4nn(CC=C)cc4c3=O)cc21 | 28.9 |

Tested on: Amaranthus retroflexus
Assay: Herbicidal activity against Amaranthus retroflexus assessed as inhibition of fresh weed plant weight at 750 g/ha using pre-emergence treatment protocol
Format: functional
Procedure, shortened: as §1

| Structure (SMILES) | inhibition at 750 g/ha [%] |
| --- | --- |
| C=CCN1C(=O)COc2cc(F)c(-n3nnc4nn(CC=C)cc4c3=O)cc21 | 100 |

Tested on: Brassica rapa subsp. oleifera
Assay: Herbicidal activity against Brassica rapa subsp. oleifera assessed as inhibition of fresh weed plant weight at 93.75 g/ha using pre-emergence treatment protocol
Format: functional

| Structure (SMILES) | inhibition at 93.75 g/ha [%] |
| --- | --- |
| C=CCN1C(=O)COc2cc(F)c(-n3nnc4nn(CC=C)cc4c3=O)cc21 | 51.2 |

Tested on: Echinochloa crus-galli
Assay: Herbicidal activity against Echinochloa crus-galli (barnyard grass) assessed as inhibition of fresh weed plant weight at 1500 g/ha using post-emergence treatment protocol
Format: functional
Procedure, shortened: as §1

| Structure (SMILES) | inhibition at 1500 g/ha [%] |
| --- | --- |
| C=CCN1C(=O)COc2cc(F)c(-n3nnc4nn(CC=C)cc4c3=O)cc21 | 30.8 |

Tested on: Brassica rapa subsp. oleifera
Assay: Herbicidal activity against Brassica rapa subsp. oleifera assessed as inhibition of fresh weed plant weight at 1500 g/ha using pre-emergence treatment protocol
Format: functional

| Structure (SMILES) | inhibition at 1500 g/ha [%] |
| --- | --- |
| C=CCN1C(=O)COc2cc(F)c(-n3nnc4nn(CC=C)cc4c3=O)cc21 | 100 |

Tested on: Amaranthus retroflexus
Assay: Herbicidal activity against Amaranthus retroflexus assessed as inhibition of fresh weed plant weight at 187.5 g/ha using post-emergence treatment protocol
Format: functional
Procedure, shortened: as §1

| Structure (SMILES) | inhibition at 187.5 g/ha [%] |
| --- | --- |
| C=CCN1C(=O)COc2cc(F)c(-n3nnc4nn(CC=C)cc4c3=O)cc21 | 45.5 |

Tested on: Echinochloa crus-galli
Assay: Herbicidal activity against Echinochloa crus-galli (barnyard grass) assessed as inhibition of fresh weed plant weight at 750 g/ha using pre-emergence treatment protocol
Format: functional

| Structure (SMILES) | inhibition at 750 g/ha [%] |
| --- | --- |
| C=CCN1C(=O)COc2cc(F)c(-n3nnc4nn(CC=C)cc4c3=O)cc21 | 89.7 |

Tested on: Echinochloa crus-galli
Assay: Herbicidal activity against Echinochloa crus-galli (barnyard grass) assessed as inhibition of fresh weed plant weight at 750 g/ha using post-emergence treatment protocol
Format: functional
Procedure, shortened: as §1

| Structure (SMILES) | inhibition at 750 g/ha [%] |
| --- | --- |
| C=CCN1C(=O)COc2cc(F)c(-n3nnc4nn(CC=C)cc4c3=O)cc21 | 18.1 |

Tested on: Digitaria sanguinalis
Assay: Herbicidal activity against Digitaria sanguinalis (hairy crabgrass) assessed as inhibition of fresh weed plant weight at 750 g/ha using pre-emergence treatment protocol
Format: functional

| Structure (SMILES) | inhibition at 750 g/ha [%] |
| --- | --- |
| C=CCN1C(=O)COc2cc(F)c(-n3nnc4nn(CC=C)cc4c3=O)cc21 | 75.5 |

Tested on: Echinochloa crus-galli
Assay: Herbicidal activity against Echinochloa crus-galli (barnyard grass) assessed as inhibition of fresh weed plant weight at 93.75 g/ha using post-emergence treatment protocol
Format: functional
Procedure, shortened: as §1

| Structure (SMILES) | inhibition at 93.75 g/ha [%] |
| --- | --- |
| C=CCN1C(=O)COc2cc(F)c(-n3nnc4nn(CC=C)cc4c3=O)cc21 | 0 |

Tested on: Amaranthus retroflexus
Assay: Herbicidal activity against Amaranthus retroflexus assessed as inhibition of fresh weed plant weight at 375 g/ha using pre-emergence treatment protocol
Format: functional

| Structure (SMILES) | inhibition at 375 g/ha [%] |
| --- | --- |
| C=CCN1C(=O)COc2cc(F)c(-n3nnc4nn(CC=C)cc4c3=O)cc21 | 100 |

Tested on: Digitaria sanguinalis
Assay: Herbicidal activity against Digitaria sanguinalis (hairy crabgrass) assessed as inhibition of fresh weed plant weight at 375 g/ha using post-emergence treatment protocol
Format: functional
Procedure, shortened: as §1

| Structure (SMILES) | inhibition at 375 g/ha [%] |
| --- | --- |
| C=CCN1C(=O)COc2cc(F)c(-n3nnc4nn(CC=C)cc4c3=O)cc21 | 0 |

Tested on: Brassica rapa subsp. oleifera
Assay: Herbicidal activity against Brassica rapa subsp. oleifera assessed as inhibition of fresh weed plant weight at 375 g/ha using post-emergence treatment protocol
Format: functional
Procedure, shortened: as §1

| Structure (SMILES) | inhibition at 375 g/ha [%] |
| --- | --- |
| C=CCN1C(=O)COc2cc(F)c(-n3nnc4nn(CC=C)cc4c3=O)cc21 | 60.8 |

Tested on: Brassica rapa subsp. oleifera
Assay: Herbicidal activity against Brassica rapa subsp. oleifera assessed as inhibition of fresh weed plant weight at 1500 g/ha using post-emergence treatment protocol
Format: functional
Procedure, shortened: as §1

| Structure (SMILES) | inhibition at 1500 g/ha [%] |
| --- | --- |
| C=CCN1C(=O)COc2cc(F)c(-n3nnc4nn(CC=C)cc4c3=O)cc21 | 95.6 |

Tested on: Echinochloa crus-galli
Assay: Herbicidal activity against Echinochloa crus-galli (barnyard grass) assessed as inhibition of fresh weed plant weight at 187.5 g/ha using post-emergence treatment protocol
Format: functional
Procedure, shortened: as §1

| Structure (SMILES) | inhibition at 187.5 g/ha [%] |
| --- | --- |
| C=CCN1C(=O)COc2cc(F)c(-n3nnc4nn(CC=C)cc4c3=O)cc21 | 2.8 |

Tested on: Echinochloa crus-galli
Assay: Herbicidal activity against Echinochloa crus-galli (barnyard grass) assessed as inhibition of fresh weed plant weight at 93.75 g/ha using pre-emergence treatment protocol
Format: functional

| Structure (SMILES) | inhibition at 93.75 g/ha [%] |
| --- | --- |
| C=CCN1C(=O)COc2cc(F)c(-n3nnc4nn(CC=C)cc4c3=O)cc21 | 8.2 |

Tested on: Amaranthus retroflexus
Assay: Herbicidal activity against Amaranthus retroflexus assessed as inhibition of fresh weed plant weight at 375 g/ha using post-emergence treatment protocol
Format: functional
Procedure, shortened: as §1

| Structure (SMILES) | inhibition at 375 g/ha [%] |
| --- | --- |
| C=CCN1C(=O)COc2cc(F)c(-n3nnc4nn(CC=C)cc4c3=O)cc21 | 83.5 |

Tested on: Echinochloa crus-galli
Assay: Herbicidal activity against Echinochloa crus-galli (barnyard grass) assessed as inhibition of fresh weed plant weight at 187.5 g/ha using pre-emergence treatment protocol
Format: functional
Procedure, shortened: as §1

| Structure (SMILES) | inhibition at 187.5 g/ha [%] |
| --- | --- |
| C=CCN1C(=O)COc2cc(F)c(-n3nnc4nn(CC=C)cc4c3=O)cc21 | 18.2 |
